{"source": "ChEMBL document CHEMBL3856243", "about": "“Structure-Activity Relationships and Kinetic Studies of Peptidic Antagonists of CBX Chromodomains” (J Med Chem, 2016)", "key": {"[1]": {"target": "T1, Testis-specific chromodomain protein Y 1 (Homo sapiens, UniProt Q9Y6F8)", "T1 sequence (Q9Y6F8 whole entry)": "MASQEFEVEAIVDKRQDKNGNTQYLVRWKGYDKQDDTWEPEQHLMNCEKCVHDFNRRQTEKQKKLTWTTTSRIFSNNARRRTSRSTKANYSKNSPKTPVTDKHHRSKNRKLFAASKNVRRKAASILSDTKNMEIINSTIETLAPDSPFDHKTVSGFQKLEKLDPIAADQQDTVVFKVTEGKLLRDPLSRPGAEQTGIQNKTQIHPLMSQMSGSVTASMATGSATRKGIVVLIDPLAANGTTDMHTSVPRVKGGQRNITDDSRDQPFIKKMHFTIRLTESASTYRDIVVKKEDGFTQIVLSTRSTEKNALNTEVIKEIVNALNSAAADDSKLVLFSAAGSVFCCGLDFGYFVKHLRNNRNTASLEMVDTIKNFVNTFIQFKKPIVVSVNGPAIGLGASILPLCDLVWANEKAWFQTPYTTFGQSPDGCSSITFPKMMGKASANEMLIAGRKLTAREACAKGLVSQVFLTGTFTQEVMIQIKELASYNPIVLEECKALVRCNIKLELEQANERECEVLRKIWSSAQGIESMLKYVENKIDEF", "test": "Binding affinity to human N-terminal GST-tagged CDY1 chromodomain (1 to 101 residues) expressed in Escherichia coli Rosetta BL21(DE3)pLysS by ITC method"}, "[2]": {"target": "Chromobox protein homolog 3 (Homo sapiens, UniProt Q13185)", "sequence (Q13185 whole entry)": "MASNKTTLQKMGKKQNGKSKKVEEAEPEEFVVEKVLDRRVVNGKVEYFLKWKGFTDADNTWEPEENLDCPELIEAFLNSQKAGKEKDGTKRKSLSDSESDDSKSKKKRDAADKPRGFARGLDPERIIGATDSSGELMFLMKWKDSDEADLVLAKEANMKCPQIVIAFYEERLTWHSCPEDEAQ", "test": "Binding affinity to CBX3 chromodomain (unknown origin) by ITC method"}, "[3]": {"target": "Chromobox protein homolog 1 (Homo sapiens, UniProt P83916)", "sequence (P83916 whole entry)": "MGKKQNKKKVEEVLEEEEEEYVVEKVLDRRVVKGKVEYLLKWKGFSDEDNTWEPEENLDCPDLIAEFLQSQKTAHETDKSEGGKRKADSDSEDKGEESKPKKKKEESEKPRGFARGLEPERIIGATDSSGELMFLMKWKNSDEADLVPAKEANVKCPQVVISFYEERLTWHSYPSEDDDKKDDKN", "test": "Binding affinity to CBX1 chromodomain (unknown origin) by ITC method"}, "[4]": {"target": "T2, Chromodomain Y-like protein (Homo sapiens, UniProt Q9Y232)", "T2 sequence (Q9Y232 whole entry)": "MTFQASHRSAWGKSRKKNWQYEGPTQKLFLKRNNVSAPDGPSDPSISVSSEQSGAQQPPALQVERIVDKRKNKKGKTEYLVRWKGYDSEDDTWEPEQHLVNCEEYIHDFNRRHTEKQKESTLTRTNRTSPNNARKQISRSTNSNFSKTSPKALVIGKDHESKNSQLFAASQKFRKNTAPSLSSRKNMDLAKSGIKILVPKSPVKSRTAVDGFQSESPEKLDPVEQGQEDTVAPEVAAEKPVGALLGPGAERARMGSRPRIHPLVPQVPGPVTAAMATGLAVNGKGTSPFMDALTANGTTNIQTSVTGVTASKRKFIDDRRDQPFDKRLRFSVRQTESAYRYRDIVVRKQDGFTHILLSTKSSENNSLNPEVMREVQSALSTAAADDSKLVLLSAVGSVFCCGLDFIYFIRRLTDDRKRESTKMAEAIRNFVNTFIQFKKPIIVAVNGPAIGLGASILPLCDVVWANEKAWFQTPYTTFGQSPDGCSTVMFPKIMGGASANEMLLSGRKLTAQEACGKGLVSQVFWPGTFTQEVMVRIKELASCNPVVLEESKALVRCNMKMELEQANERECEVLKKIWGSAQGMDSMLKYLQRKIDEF", "test": "Binding affinity to human N-terminal GST-tagged CDYL1b chromodomain (1 to 78 residues) expressed in Escherichia coli Rosetta BL21(DE3)pLysS by ITC method"}, "[5]": {"target": "Chromobox protein homolog 5 (Homo sapiens, UniProt P45973)", "sequence (P45973 whole entry)": "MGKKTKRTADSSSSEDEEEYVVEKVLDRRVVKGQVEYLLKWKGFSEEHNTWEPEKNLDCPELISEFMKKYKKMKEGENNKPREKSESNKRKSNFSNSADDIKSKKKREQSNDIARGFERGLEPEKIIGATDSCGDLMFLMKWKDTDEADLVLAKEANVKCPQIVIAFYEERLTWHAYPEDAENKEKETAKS", "test": "Binding affinity to CBX5 chromodomain (unknown origin) by ITC method"}, "[6]": {"target": "T3, Chromobox protein homolog 6 (Homo sapiens, UniProt O95503)", "T3 sequence (O95503 whole entry)": "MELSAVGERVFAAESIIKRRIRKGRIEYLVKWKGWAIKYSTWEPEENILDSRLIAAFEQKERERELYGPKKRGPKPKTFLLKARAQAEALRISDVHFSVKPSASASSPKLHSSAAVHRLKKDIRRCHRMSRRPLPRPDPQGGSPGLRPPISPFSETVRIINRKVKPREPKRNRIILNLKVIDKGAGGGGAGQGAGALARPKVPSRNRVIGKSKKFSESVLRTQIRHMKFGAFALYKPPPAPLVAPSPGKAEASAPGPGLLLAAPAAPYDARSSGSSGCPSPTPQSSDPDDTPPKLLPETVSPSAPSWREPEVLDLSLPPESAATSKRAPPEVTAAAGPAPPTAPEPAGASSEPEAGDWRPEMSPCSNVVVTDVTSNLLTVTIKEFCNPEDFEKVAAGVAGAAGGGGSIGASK", "test": "Binding affinity to human N-terminal his-tagged CBX6 chromodomain (8 to 65 residues) expressed in Escherichia coli Rosetta BL21(DE3)pLysS by ITC method"}, "[7]": {"target": "T4, Chromobox protein homolog 8 (Homo sapiens, UniProt Q9HC52)", "T4 sequence (Q9HC52 whole entry)": "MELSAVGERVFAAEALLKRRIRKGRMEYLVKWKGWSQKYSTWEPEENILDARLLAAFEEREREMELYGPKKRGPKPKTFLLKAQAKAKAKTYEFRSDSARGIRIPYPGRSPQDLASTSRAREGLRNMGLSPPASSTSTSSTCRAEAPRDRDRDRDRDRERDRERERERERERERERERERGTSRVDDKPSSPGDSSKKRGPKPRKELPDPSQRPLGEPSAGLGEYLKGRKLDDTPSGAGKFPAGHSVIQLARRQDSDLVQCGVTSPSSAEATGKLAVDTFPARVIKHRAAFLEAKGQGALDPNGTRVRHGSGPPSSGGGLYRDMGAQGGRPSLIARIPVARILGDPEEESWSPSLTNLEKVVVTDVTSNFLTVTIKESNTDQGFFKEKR", "test": "Binding affinity to human N-terminal his-tagged CBX8 chromodomain (8 to 61 residues) expressed in Escherichia coli Rosetta BL21(DE3)pLysS by ITC method"}, "[8]": {"target": "T5, Chromobox protein homolog 2 (Homo sapiens, UniProt Q14781)", "T5 sequence (Q14781 whole entry)": "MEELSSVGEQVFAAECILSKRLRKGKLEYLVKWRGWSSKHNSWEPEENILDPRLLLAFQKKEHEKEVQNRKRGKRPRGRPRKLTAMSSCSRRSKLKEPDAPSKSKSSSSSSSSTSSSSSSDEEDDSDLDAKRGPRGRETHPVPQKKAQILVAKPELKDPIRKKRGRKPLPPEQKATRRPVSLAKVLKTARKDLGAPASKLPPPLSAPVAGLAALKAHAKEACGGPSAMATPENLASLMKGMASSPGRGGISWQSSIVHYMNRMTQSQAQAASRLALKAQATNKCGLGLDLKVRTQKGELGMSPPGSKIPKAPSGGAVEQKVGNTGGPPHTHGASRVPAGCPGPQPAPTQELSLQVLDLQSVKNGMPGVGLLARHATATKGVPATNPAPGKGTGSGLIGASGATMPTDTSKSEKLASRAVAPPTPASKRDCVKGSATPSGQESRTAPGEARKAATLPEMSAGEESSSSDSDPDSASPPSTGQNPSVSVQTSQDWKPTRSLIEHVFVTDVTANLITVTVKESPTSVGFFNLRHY", "test": "Binding affinity to human N-terminal his-tagged CBX2 chromodomain (9 to 66 residues) expressed in Escherichia coli Rosetta BL21(DE3)pLysS by ITC method"}, "[9]": {"target": "T6, Chromodomain Y-like protein 2 (Homo sapiens, UniProt Q8N8U2)", "T6 sequence (Q8N8U2 whole entry)": "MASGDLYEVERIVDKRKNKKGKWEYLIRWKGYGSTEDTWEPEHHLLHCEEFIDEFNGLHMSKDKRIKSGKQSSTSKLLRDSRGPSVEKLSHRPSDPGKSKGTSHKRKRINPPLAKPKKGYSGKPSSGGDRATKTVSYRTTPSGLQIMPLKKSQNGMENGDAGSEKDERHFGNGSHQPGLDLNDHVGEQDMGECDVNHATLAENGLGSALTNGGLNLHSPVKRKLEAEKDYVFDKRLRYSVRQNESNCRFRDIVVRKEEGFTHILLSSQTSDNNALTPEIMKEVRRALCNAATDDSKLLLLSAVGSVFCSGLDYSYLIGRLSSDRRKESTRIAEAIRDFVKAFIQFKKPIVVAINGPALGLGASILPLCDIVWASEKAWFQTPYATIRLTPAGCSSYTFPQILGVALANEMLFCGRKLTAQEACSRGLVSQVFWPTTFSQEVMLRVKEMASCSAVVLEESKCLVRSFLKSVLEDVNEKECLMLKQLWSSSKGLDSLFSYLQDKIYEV"}, "PC-3": {"tested_on": "PC-3", "test": "Antiproliferative activity against human PC3 cells assessed as reduction in cell count at 30 uM measured after 72 hrs by DAPI-staining based microscopic method", "format": "functional", "outline": "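PC3 cells seeded at 400/well, adhered overnight, then given DMEM + 10% FBS with 30 µM compound or DMSO for 72 h; fixed in ice-cold methanol, rehydrated in PBS, nuclei stained with DAPI (0.05 µg/ml) and counted by high content microscopy; counts normalized to DMSO control (n ≥ 4).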"}}, "note": "The source made the active and inactive calls. The calls are words filed in the database; no cut-off is given here. Square brackets hold non-standard residues; d marks the D form. Peptide text beside a SMILES is read from it. * marks the point of attachment. Benzoyl(4-tBu) = CC(C)(C)c1ccc(C(=O)*)cc1; Lys(Et2) = CCN(CC)CCCC[C@H](N)C(=O)O", "data": [{"smiles": "CCN(CC)CCCC[C@H](NC(=O)[C@H](CC(C)C)NC(=O)[C@H](C)NC(=O)[C@H](Cc1ccccc1)NC(=O)c1ccc(C(C)(C)C)cc1)C(=O)N[C@@H](CO)C(=O)OC", "note": "({Benzoyl(4-tBu)}-FAL[Lys(Et2)]S-OMe)", "values": [{"measurement": "Kd", "setting": "[1]", "value": 6300, "unit": "nM"}, {"measurement": "Kd", "setting": "[2]", "value": "> 100000", "unit": "nM"}, {"measurement": "Kd", "setting": "[3]", "value": "> 100000", "unit": "nM"}, {"measurement": "Kd", "setting": "[4]", "value": 910, "unit": "nM"}, {"measurement": "Kd", "setting": "[5]", "value": "> 100000", "unit": "nM"}, {"measurement": "Kd", "setting": "[6]", "value": 610, "unit": "nM"}, {"measurement": "Kd", "setting": "[7]", "value": 1200, "unit": "nM"}, {"measurement": "Kd", "setting": "[8]", "value": 1800, "unit": "nM"}, {"measurement": "Kd", "setting": "[9]", "value": 850, "unit": "nM"}, {"measurement": "Activity", "setting": "PC-3", "value": "Active"}]}]}
